In ChEMBL document CHEMBL4024753, “Lipoyl-Homotaurine Derivative (ADM_12) Reverts Oxaliplatin-Induced Neuropathy and Reduces Cancer Cells Malignancy by Inhibiting Carbonic Anhydrase IX (CAIX)” (J Med Chem, 2017):
pKd, pKi: −log10 of the molar value. Calls of active or inactive are those of the source. No cut-off for these calls is given here.

How the values were obtained:
Carbonic anhydrase 12 = Carbonic anhydrase 12 (Homo sapiens, UniProt O43570); test: Inhibition of human carbonic anhydrase 12 incubated for 15 mins prior to testing by stopped flow CO2 hydrase assay
Carbonic anhydrase 9 [1] = target: T1, Carbonic anhydrase 9 (Homo sapiens, UniProt Q16790); test: Inhibition of human carbonic anhydrase 9 incubated for 15 mins prior to testing by stopped flow CO2 hydrase assay
HT-29 [2] = test: Cytotoxicity against human HT-29 cells assessed as mortality at 1 to 300 uM after 24 hrs by MTT assay relative to control; format: functional
Method in brief: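 Human colon cancer HT-29 cells incubated with increasing concentrations (1−300 μM) for 24 h; viability read by MTT test and expressed as % of viable cells relative to untreated control.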

[3] = Antioxidant activity of compound assessed as reduction in ipoxanthine/xanthine oxidase-induced superoxide anion level after 30 mins by nitro blue tetrazolium-based spectrophotometric assay; format: functional
Method in brief: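 Cell-free test with superoxide generated by a hypoxanthine–xanthine oxidase system. Nitro blue tetrazolium […] read after 30 min without or with increasing compound concentrations (up to 1000 μM).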

Carbonic anhydrase 9 [4] = target: T1, Carbonic anhydrase 9; settings: 100 uM
[5] = target: Macrophage metalloelastase (Homo sapiens, UniProt P39900); test: Binding affinity to human 15N-labeled MMP-12 catalytic domain (G106 to G263 residues) expressed in Escherichia coli BL21 Gold by 1H […] NMR method
Method in brief: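 2D 1H−15N HSQC spectra of the MMP-12 catalytic domain titrated with ligand (up to 3.3 mM). Kd derived by fitting chemical shift variations of residues.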

Carbonic anhydrase 9 [6] = target: T1, Carbonic anhydrase 9; settings: 100 uM; remark: listed apart in the source
Carbonic anhydrase 9 [7] = target: T1, Carbonic anhydrase 9; settings: 100 uM; remark: listed apart in the source
HT-29 [8] = test: Synergistic antiproliferative activity against human HT-29 cells assessed as cell viability at 100 uM after 24 hrs in presence of 30 uM oxaliplatin by MTT assay relative to control; format: functional
Method in brief: (§1)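 HT-29 cells co-treated 24 h with compound at 100 μM plus oxaliplatin (1, 10, 30, 100 or 300 μM). Viability by MTT as % viable cells versus untreated control. Compared to control and to compound alone.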

HT-29 [9] = test: Synergistic antiproliferative activity against human HT-29 cells assessed as cell viability at 100 uM after 24 hrs in presence of 300 uM oxaliplatin by MTT assay relative to control; format: functional; method in brief: as §1
Carbonic anhydrase 9 [10] = target: T1, Carbonic anhydrase 9; settings: 100 uM; remark: listed apart in the source
Carbonic anhydrase 9 [11] = target: T1, Carbonic anhydrase 9; settings: 100 uM; remark: listed apart in the source
Astrocyte = test: Antioxidant activity in Sprague-Dawley rat primary cortical astrocytes assessed as inhibition of OXA-induced superoxide radical anion at 100 uM after 4 hrs by cytochrome C assay relative to control; format: functional
Method in brief: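 Primary rat cortical astrocytes (5 × 10^5 cells/well) exposed to 100 μM oxaliplatin for 4 h, with or without co-incubated compound. Superoxide measured by cytochrome C assay. Absorbance in the presence of SOD subtracted as nonspecific. Mean ± SEM of three experiments versus untreated culture.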

HT-29 [12] = test: Synergistic antiproliferative activity against human HT-29 cells assessed as cell viability at 100 uM after 24 hrs in presence of 10 uM oxaliplatin by MTT assay relative to control; format: functional; method in brief: as §1
Rattus norvegicus = test: Antihyperalgesic activity in OXA-induced neuropathic pain Sprague-Dawley rat model assessed as reduction in response to noxious mechanical stimulus at 30 mg/kg, po after 15 to 75 mins on day 21 post induction; format: functional, organism-based
Method in brief: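 Male Sprague-Dawley rats (200-250 g) given oxaliplatin 2.4 mg kg−1 ip daily in 0.5% glucose solution. On day 21, single po dose of test agent in 1% CMC vehicle. Paw-pressure test (noxious mechanical stimulus, weight tolerated) repeated over time after dosing. 12 rats per group from two experimental sets, mean ± SEM.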

HT-29 [13] = test: Antiproliferative activity against human HT-29 cells assessed as cell viability at 100 uM after 24 hrs by MTT assay relative to control; format: functional; settings: HT-29, 24 h, read-out: Activity
Method in brief: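 HT-29 human colon cancer cells incubated 24 h with compound (range 1−300 μM). Viability by MTT, expressed as % viable cells relative to untreated control.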

Carbonic anhydrase 9 [14] = target: T1, Carbonic anhydrase 9; settings: 100 uM; remark: listed apart in the source
HT-29 [15] = test: Synergistic antiproliferative activity against human HT-29 cells assessed as cell viability at 100 uM after 24 hrs in presence of 100 uM oxaliplatin by MTT assay relative to control; format: functional; settings: HT-29, 24 h, read-out: Activity; method in brief: as §1
[16] = target: Transient receptor potential cation channel subfamily A member 1 (Homo sapiens) (UniProt O75762); test: Inhibition of oxaliplatin activated TRPA1 (unknown origin) expressed in CHO cells assessed as reduction in channel evoked current at 30 uM by Patch-clamp method; format: cell-based
Method in brief: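 CHO cells transiently transfected with wild-type TRPA1, EGFP as transfection marker. Whole-cell patch clamp 48−72 h after transfection. Voltage ramps read at +50 and −50 mV. Currents evoked by 50 μM oxaliplatin, then compound applied. n = 5 cells, unpaired Student's t test.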

Carbonic anhydrase 9 [17] = target: T1, Carbonic anhydrase 9; settings: 100 uM; remark: listed apart in the source
HT-29 [18] = test: Synergistic antiproliferative activity against human HT-29 cells assessed as cell viability at 100 uM after 24 hrs in presence of 1 uM oxaliplatin by MTT assay relative to control; format: functional; method in brief: as §1

Chain of Carbonic anhydrase 12 (O43570 whole entry): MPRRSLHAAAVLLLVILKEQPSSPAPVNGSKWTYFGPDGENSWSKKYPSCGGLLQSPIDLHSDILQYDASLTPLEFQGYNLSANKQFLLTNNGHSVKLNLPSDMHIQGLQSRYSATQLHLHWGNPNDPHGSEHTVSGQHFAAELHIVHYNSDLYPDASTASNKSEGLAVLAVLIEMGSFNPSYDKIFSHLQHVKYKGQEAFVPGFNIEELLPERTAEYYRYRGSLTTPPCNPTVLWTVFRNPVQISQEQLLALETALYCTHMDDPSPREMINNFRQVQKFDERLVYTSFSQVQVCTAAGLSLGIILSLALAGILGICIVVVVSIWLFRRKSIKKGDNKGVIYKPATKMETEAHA
Chain of Macrophage metalloelastase (P39900 whole entry, the tested form may be a part): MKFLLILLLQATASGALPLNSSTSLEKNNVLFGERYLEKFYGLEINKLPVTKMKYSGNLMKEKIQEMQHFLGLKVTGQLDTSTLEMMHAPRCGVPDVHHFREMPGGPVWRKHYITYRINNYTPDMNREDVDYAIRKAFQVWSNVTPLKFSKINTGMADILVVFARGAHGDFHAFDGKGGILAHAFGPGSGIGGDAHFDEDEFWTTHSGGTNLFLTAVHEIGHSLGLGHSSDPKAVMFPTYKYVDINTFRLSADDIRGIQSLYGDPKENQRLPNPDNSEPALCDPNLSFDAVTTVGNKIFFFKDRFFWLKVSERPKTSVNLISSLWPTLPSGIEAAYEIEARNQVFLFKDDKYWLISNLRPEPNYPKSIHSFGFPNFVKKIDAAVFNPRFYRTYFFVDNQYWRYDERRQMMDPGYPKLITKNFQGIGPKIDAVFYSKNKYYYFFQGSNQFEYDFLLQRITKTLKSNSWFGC
Chain of Transient receptor potential cation channel subfamily A member 1 (Homo sapiens) (O75762 whole entry): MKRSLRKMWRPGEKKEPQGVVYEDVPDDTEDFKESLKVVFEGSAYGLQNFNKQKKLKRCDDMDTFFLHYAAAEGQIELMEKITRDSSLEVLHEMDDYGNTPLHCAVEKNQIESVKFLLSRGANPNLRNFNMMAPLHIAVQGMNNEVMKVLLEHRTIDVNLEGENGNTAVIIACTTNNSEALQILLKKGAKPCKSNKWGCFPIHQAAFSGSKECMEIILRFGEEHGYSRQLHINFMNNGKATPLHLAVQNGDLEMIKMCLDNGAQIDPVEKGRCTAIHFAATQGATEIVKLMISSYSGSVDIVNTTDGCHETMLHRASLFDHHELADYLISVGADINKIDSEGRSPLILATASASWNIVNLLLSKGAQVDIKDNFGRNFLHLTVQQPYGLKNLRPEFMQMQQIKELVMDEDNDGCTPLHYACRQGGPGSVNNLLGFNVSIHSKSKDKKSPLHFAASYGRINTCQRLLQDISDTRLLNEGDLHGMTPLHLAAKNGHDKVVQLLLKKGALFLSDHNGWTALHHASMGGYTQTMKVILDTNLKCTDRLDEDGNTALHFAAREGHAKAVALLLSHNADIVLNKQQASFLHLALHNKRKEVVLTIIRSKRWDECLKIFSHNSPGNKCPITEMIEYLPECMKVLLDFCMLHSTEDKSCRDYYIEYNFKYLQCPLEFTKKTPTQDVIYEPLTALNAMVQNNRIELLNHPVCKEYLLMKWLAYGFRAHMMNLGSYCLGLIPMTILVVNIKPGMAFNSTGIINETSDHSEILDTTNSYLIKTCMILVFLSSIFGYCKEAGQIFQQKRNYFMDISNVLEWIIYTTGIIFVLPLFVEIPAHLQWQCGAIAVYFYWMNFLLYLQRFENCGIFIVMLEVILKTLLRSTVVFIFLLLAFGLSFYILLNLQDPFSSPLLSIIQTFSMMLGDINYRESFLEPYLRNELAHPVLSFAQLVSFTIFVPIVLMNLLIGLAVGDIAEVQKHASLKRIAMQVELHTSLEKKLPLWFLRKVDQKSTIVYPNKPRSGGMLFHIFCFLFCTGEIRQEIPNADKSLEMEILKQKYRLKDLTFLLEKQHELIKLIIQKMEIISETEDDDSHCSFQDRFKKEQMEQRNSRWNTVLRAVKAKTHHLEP

With O=S(=O)(O)/C=C/c1cc(Br)ccc1O the pKi (Carbonic anhydrase 12) was 5.35 and the pKi (Carbonic anhydrase 9 [1]) was 5.17.
In the case of O=C(CCCCC1CCSS1)NCCCS(=O)(=O)[O-].[Na+] (centres undefined), the mortality (HT-29 [2]) was 20%, the Activity [3] was “Dose-dependent effect” and the inhibition (Carbonic anhydrase 9 [4]) was “Active”. The pKd [5] was 3.06, the inhibition (Carbonic anhydrase 9 [6]) was “Active” and the inhibition (Carbonic anhydrase 9 [7]) was “Active”. The Activity (HT-29 [8]) was 71.4%, the Activity (HT-29 [9]) was 48.1% and the inhibition (Carbonic anhydrase 9 [10]) was “Active”. The inhibition (Carbonic anhydrase 9 [11]) was “Active”, the inhibition at 100 µM (Astrocyte) was 75% and the pKi (Carbonic anhydrase 12) was 6.14. The Activity (HT-29 [12]) was 78.6%, the Activity (Rattus norvegicus) was “Active” and the viability at 100 µM (HT-29 [13]) was 81.3%. The inhibition (Carbonic anhydrase 9 [14]) was “Active”, the viability at 100 µM (HT-29 [15]) was 67.4% and the pKi (Carbonic anhydrase 9 [1]) was 6.18. The inhibition [16] was “Active”, the inhibition (Carbonic anhydrase 9 [17]) was “Active” and the Activity (HT-29 [18]) was 74.6%.
For O=C(CCCCC1CCSS1)NCCS(=O)(=O)O (centres undefined), the Activity [3] was “Dose-dependent effect”, the inhibition at 100 µM (Astrocyte) was 75% and the Activity (Rattus norvegicus) was “Active”.
With O=C(CCCCC1CCSS1)NCCCCS(=O)(=O)O (centres undefined) the Activity [3] was “Dose-dependent effect”, the inhibition at 100 µM (Astrocyte) was 75% and the Activity (Rattus norvegicus) was “Active”.
